Active and inactive are the calls of the source. No cut-off for these calls is given here.
Key:
[1] = test system: Escherichia coli B; test: Inhibition of Escherichia coli B thymidine kinase using [2-14C]-thymidine as substrate assessed as formation of [14C]-TMP at 2 mM after 10 mins by liquid scintillation spectrometric analysis relative to control
Method in brief: (§1)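 E. coli thymidine kinase (fraction V, purified from frozen cells; 7.2 × 10⁻⁶ units per assay) in Tris-HCl 71 mM, MgCl2 2.85 mM, MnCl2 0.71 mM, ATP 5.7 mM, BSA and [2-14C]thymidine 82 μM with test compound. The mixture was held at 37 °C for 10 min, then boiled. [14C]TMP was resolved by paper electrophoresis (pH 7.6) and scintillation-counted, with the unincubated blank subtracted.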

[2] = test system: Escherichia coli B; test: Inhibition of Escherichia coli B thymidine kinase using [2-14C]-thymidine as substrate assessed as formation of [14C]-TMP at 1 mM after 10 mins by liquid scintillation spectrometric analysis relative to control; method in brief: as §1
[3] = test system: Escherichia coli B; test: Inhibition of Escherichia coli B thymidine kinase using [2-14C]-thymidine as substrate assessed as formation of [14C]-TMP at 0.5 mM after 10 mins by liquid scintillation spectrometric analysis relative to control; method in brief: as §1
[4] = Competitive inhibition of Escherichia coli B thymidine kinase using [2-14C]-thymidine as substrate assessed as formation of [14C]-TMP after 10 mins by Lineweaver-Burk double reciprocal plot analysis; settings: read-out: Ki(app)
Method in brief: (§2)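 Fraction V E. coli thymidine kinase was assayed with MgATP 5.7 mM and Mg/Mn salts in Tris-HCl at 37 °C for 10 min, reading [14C]TMP after electrophoresis. Four or more thymidine levels (20–160 μM) were used at each of two inhibitor levels plus an inhibitor-free control, all in duplicate. Ki (competitive) or I50 (noncompetitive) came from replots of Lineweaver-Burk slopes against inhibitor concentration, reproducible to ±7%.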

[5] = test system: Escherichia coli B; test: Inhibition of Escherichia coli B thymidine kinase using [2-14C]-thymidine as substrate assessed as formation of [14C]-TMP at 16 mM after 10 mins by liquid scintillation spectrometric analysis relative to control; method in brief: as §1
[6] = test system: Escherichia coli B; test: Non-competitive inhibition of Escherichia coli B thymidine kinase using [2-14C]-thymidine as substrate assessed as formation of [14C]-TMP at 16 mM after 10 mins by Lineweaver-Burk double reciprocal plot analysis
[7] = Non-competitive inhibition of Escherichia coli B thymidine kinase using [2-14C]-thymidine as substrate assessed as formation of [14C]-TMP after 10 mins by Lineweaver-Burk double reciprocal plot analysis; settings: read-out: I50; method in brief: as §2
[8] = test system: Escherichia coli B; test: Activation of Escherichia coli B thymidine kinase using [2-14C]-thymidine as substrate assessed as formation of [14C]-TMP at 2 mM after 10 mins by liquid scintillation spectrometric analysis relative to control; method in brief: as §1
[9] = test system: Escherichia coli B; test: Activation of Escherichia coli B thymidine kinase using [2-14C]-thymidine as substrate assessed as formation of [14C]-TMP at 0.1 mM after 10 mins by liquid scintillation spectrometric analysis relative to control; method in brief: as §1
[10] = test system: Escherichia coli B; test: Activation of Escherichia coli B thymidine kinase using [2-14C]-thymidine as substrate assessed as formation of [14C]-TMP at 0.5 mM after 10 mins by liquid scintillation spectrometric analysis relative to control; method in brief: as §1
[11] = test system: Escherichia coli B; test: Activation of Escherichia coli B thymidine kinase using [2-14C]-thymidine as substrate assessed as formation of [14C]-TMP at 8 mM after 10 mins by liquid scintillation spectrometric analysis relative to control; method in brief: as §1
[12] = test system: Escherichia coli B; test: Activity of Escherichia coli B thymidine kinase assessed as [14C]-TMP formation at 775 uM after 1 hr by liquid scintillation spectrometric analysis relative to thymidine; settings: tested as the 14C-labelled form
[13] = test system: Escherichia coli B; test: Activation of Escherichia coli B thymidine kinase using [2-14C]-thymidine as substrate assessed as formation of [14C]-TMP at 1 mM after 10 mins by liquid scintillation spectrometric analysis relative to control; method in brief: as §1
[14] = test system: Escherichia coli B; test: Inhibition of Escherichia coli B thymidine kinase using [2-14C]-thymidine as substrate assessed as formation of [14C]-TMP at 8 mM after 10 mins by liquid scintillation spectrometric analysis relative to control; method in brief: as §1
[15] = test system: Escherichia coli B; test: Inhibition of Escherichia coli B thymidine kinase using [2-14C]-thymidine as substrate assessed as formation of [14C]-TMP at 4 mM after 10 mins by liquid scintillation spectrometric analysis relative to control; method in brief: as §1
[16] = test system: Escherichia coli B; test: Activity of Escherichia coli B thymidine kinase assessed as [14C]-TMP formation at 500 uM after 1 hr by liquid scintillation spectrometric analysis; settings: tested as the 14C-labelled form
[17] = test system: Escherichia coli B; test: Activity of Escherichia coli B thymidine kinase assessed as [14C]-TMP formation at 450 uM after 1 hr by liquid scintillation spectrometric analysis; settings: tested as the 14C-labelled form

CC(=O)N(C)CCCCN(C)C[C@H]1O[C@@H](n2cc(C)c(=O)[nH]c2=O)C[C@@H]1O
inhibition [1]: 14%
inhibition [2]: 14%

CCNc1ccn([C@H]2C[C@H](O)[C@@H](CO)O2)c(=O)n1
inhibition [1]: 0%
inhibition [3]: 0%

CC(=O)NCC(O)[C@H]1O[C@@H](n2cc(C)c(=O)[nH]c2=O)C[C@@H]1O (stereo in doubt; 4a)
Ki [4]: 1250 µM

CCCn1c(=O)c(C)cn([C@H]2C[C@H](O)[C@@H](CO)O2)c1=O
inhibition [2]: 39%
inhibition [3]: 28%

CC(=O)N(C)CCCCCCN(C)C[C@H]1O[C@@H](n2cc(C)c(=O)[nH]c2=O)C[C@@H]1O
inhibition [1]: 14%
inhibition [2]: 14%

CCOC1N([C@H]2C[C@H](O)[C@@H](CO)O2)C(=O)NC(=O)C1(C)Br (single isomer, unassigned; less polar)
inhibition [5]: 0%
inhibition [6]: inactive

CC(=O)NCCC(=O)Nc1cn([C@H]2C[C@H](O)[C@@H](CO)O2)c(=O)[nH]c1=O
inhibition [1]: 0%
inhibition [3]: 0%

N#Cc1cn([C@H]2C[C@H](O)[C@@H](CO)O2)c(=O)[nH]c1=O
inhibition [1]: 40%
inhibition [3]: 23%

CCOC1N([C@H]2C[C@H](O)[C@@H](CO)O2)C(=O)NC(=O)C1(C)Br (single isomer, unassigned)
inhibition [1]: 11%
inhibition [5]: 17%
inhibition [6]: inactive

CC(=O)NC[C@H]1O[C@@H](n2cc(C)c(=O)[nH]c2=O)C[C@@H]1O
inhibition [2]: 0%
inhibition [3]: 0%

CCC(=O)NCC(O)[C@H]1O[C@@H](n2cc(C)c(=O)[nH]c2=O)C[C@@H]1O (single isomer, unassigned; more polar)
Ki [4]: 6600 µM

Cc1cn([C@H]2C[C@H](N)[C@@H](CO)O2)c(=O)[nH]c1=O [3-AMINO- 3-DEOXYTHYMIDINE]
IC50 [7]: 2750 µM

CCCCCCNC[C@H]1O[C@@H](n2cc(C)c(=O)[nH]c2=O)C[C@@H]1O
Ki [4]: 2600 µM

CCCn1c(=O)ccn([C@H]2C[C@H](O)[C@@H](CO)O2)c1=O
inhibition [2]: 35%
inhibition [3]: 18%

CCS[C@H]1C[C@H](n2cc(C)c(=O)[nH]c2=O)O[C@@H]1CO
IC50 [7]: 320 µM

NCc1cn([C@H]2C[C@H](O)[C@@H](CO)O2)c(=O)[nH]c1=O
inhibition [2]: 25%
inhibition [3]: 14%

O=c1ccn([C@H]2C[C@H](O)[C@@H](CO)O2)c(=O)[nH]1 [DEOXYURIDINE]
Ki [4]: 290 µM

Cc1cn([C@H]2C[C@H](O)[C@@H](CN)O2)c(=O)[nH]c1=O
Ki [4]: 320 µM

CC(=O)NCC(O)[C@H]1O[C@@H](n2cc(C)c(=O)[nH]c2=O)C[C@@H]1O (mixture of isomers)
Ki [4]: 2000 µM

CCSC[C@H]1O[C@@H](n2cc(C)c(=O)[nH]c2=O)C[C@@H]1O
Activity [8]: 46%
Activity [9]: 70%
Activity [10]: 63%

Cc1cn([C@H]2C[C@H](O)[C@@H](CSCCC(=O)O)O2)c(=O)[nH]c1=O
Activity [8]: 125%
Activity [9]: 120%
Activity [11]: 106%
Activity [10]: 126%

Cc1cn([C@H]2C[C@H](O)[C@@H](C[S+]([O-])CCC(=O)O)O2)c(=O)[nH]c1=O (stereo partly specified)
Activity [8]: 42%
Activity [9]: -2%
Activity [11]: 65%
Activity [10]: -1%

CC(=O)NCc1cn([C@H]2C[C@H](O)[C@@H](CO)O2)c(=O)[nH]c1=O
Activity [12]: < 0.021%

CCn1c(=O)ccn([C@H]2C[C@H](O)[C@@H](CO)O2)c1=O
inhibition [2]: 22%
inhibition [3]: 12%

CCNc1cn([C@H]2C[C@H](O)[C@@H](CO)O2)c(=O)[nH]c1=O
inhibition [1]: 0%
inhibition [3]: 0%

CC(=O)N(C)CCN(C)C[C@H]1O[C@@H](n2cc(C)c(=O)[nH]c2=O)C[C@@H]1O
inhibition [1]: 0%
inhibition [2]: 0%

Cc1cn([C@H]2C[C@H](O)[C@@H](CSCCO)O2)c(=O)[nH]c1=O
Activity [8]: 25%
Activity [13]: 28%
Activity [10]: 15%

O=c1ccn([C@@H]2O[C@H](CO)[C@@H](O)[C@H]2O)c(=O)[nH]1 [URIDINE]
IC50 [7]: 47500 µM

Nc1cn([C@H]2C[C@H](O)[C@@H](CO)O2)c(=O)[nH]c1=O
IC50 [7]: 28000 µM

Cc1cn([C@H]2C[C@H](O)[C@@H](CSCCCC(=O)O)O2)c(=O)[nH]c1=O
Activity [8]: 62%
Activity [9]: 61%
Activity [11]: 35%
Activity [10]: 60%

CCn1c(=O)c(C)cn([C@H]2C[C@H](O)[C@@H](CO)O2)c1=O
inhibition [2]: 44%
IC50 [7]: 1250 µM
inhibition [3]: 30%

CCCC(=O)NC[C@H]1O[C@@H](n2cc(C)c(=O)[nH]c2=O)C[C@@H]1O
inhibition [2]: 0%
inhibition [3]: 0%

CCCCCn1c(=O)c(C)cn([C@H]2C[C@H](O)[C@@H](CO)O2)c1=O
inhibition [2]: 59%
IC50 [7]: 650 µM
inhibition [3]: 45%

CC(=O)Nc1cn([C@H]2C[C@H](O)[C@@H](CO)O2)c(=O)[nH]c1=O
inhibition [1]: 15%
inhibition [3]: 15%

CC(=O)N[C@H]1C[C@H](n2cc(C)c(=O)[nH]c2=O)O[C@@H]1CO
IC50 [7]: 6100 µM

Nc1ccn([C@H]2C[C@H](O)[C@@H](CO)O2)c(=O)n1
inhibition [1]: 0%
inhibition [3]: 0%

CCCCNC[C@H]1O[C@@H](n2cc(C)c(=O)[nH]c2=O)C[C@@H]1O
inhibition [1]: 12%
inhibition [3]: 9%

CC[S+]([O-])C[C@H]1O[C@@H](n2cc(C)c(=O)[nH]c2=O)C[C@@H]1O (stereo partly specified)
Activity [8]: -4%
Activity [9]: -5%
Activity [11]: 22%

CCNC[C@H]1O[C@@H](n2cc(C)c(=O)[nH]c2=O)C[C@@H]1O
inhibition [14]: 36%
inhibition [15]: 28%

CC(=O)NCC(O)[C@H]1O[C@@H](n2cc(C)c(=O)[nH]c2=O)C[C@@H]1O (stereo partly specified)
Activity [16]: inactive
Activity [17]: inactive

CCC(=O)NCC(O)[C@H]1O[C@@H](n2cc(C)c(=O)[nH]c2=O)C[C@@H]1O (single isomer, unassigned; less polar)
Ki [4]: 850 µM

From ChEMBL document CHEMBL3244008, “Design of species- or isozyme-specific enzyme inhibitors. 2. Differences between a bacterial and a mammalian thymidine kinase in the effect of thymidine substituents on affinity for the thymidine site” (J Med Chem, 1979)
